A selection: hits, their analogues and other compounds. The true share with any hit is near 2.5%.
ERAP1 inh: blocks human ERAP1 aminopeptidase activity; Q9NZ08; recombinant ERAP1, Leu-AMC fluorescence, 60 min; inhibition, % at 10.7 µM; 0.15% of 340,000 active;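 active = mean replicate inhibition of at least 30%, or all replicates individually reaching that 30% level; inactive = mean below 30% and not every replicate reaching it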;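 also: 0% = neutral control wells and 100% = L-leucinethiol positive control wells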
DENV2 CPE rescue: DENV2-induced cell death inhibition; DENV2-infected cells, cytopathic effect rescue, plate reader; CPE inhibition, % at 9.99 µM; 1.7% of 350,000 active; AID 651640; in the data active = CPE inhibition above about 20%, passing the limit was not always enough; inconclusive = no clear call, values can overlap the other calls; tested in BHK-21 cells;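 also: 0% = median of neutral control wells and 100% = median of positive control wells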
SIRT5 block: inhibitors of human sirtuin-5 desuccinylase. Q9NXA8. Purified SirT5, succinyl-peptide AMC, trypsin-coupled fluorescence. inhibition, % at 15 µM. 1.1% of 330,000 active; in the data active = inhibition above about 15%; inconclusive = no clear call, values can overlap the other calls
Target sequence (Q9NXA8 whole entry, looked up): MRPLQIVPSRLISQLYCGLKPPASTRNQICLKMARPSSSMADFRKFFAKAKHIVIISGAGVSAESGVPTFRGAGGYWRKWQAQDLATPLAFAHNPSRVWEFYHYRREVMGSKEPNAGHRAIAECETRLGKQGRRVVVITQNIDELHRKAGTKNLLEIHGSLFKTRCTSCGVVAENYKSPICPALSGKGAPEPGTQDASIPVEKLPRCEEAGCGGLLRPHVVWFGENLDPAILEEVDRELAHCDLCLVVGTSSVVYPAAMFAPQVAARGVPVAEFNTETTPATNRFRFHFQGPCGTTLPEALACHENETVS
PglD DTNB: blocks C. jejuni PglD acetyltransferase activity; purified PglD enzyme, DTNB colorimetric CoA detection; inhibition, % at 12.5 µM; 0.098% of 360,000 active; in the data active = inhibition above about 16%, passing the limit was not always enough; inconclusive = no clear call, values can overlap the other calls
E-selectin induc: induces E-selectin expression in human endothelial cells | P16581 | HUVEC E-selectin immunofluorescence imaging; normalized: neutral wells 0, TNF-alpha wells 100 | activation, % at 7.58 µM | 0.37% of 260,000 active | AID 686992;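 active = mean E-selectin-positive cell signal at least 10% of the positive control, reached in at least 60% of replicates, without over 20% cell loss; inconclusive = no rule given, readout overlaps actives, possibly toxicity-flagged; inactive = the rest, including those meeting only one limit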
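Test system – human umbilical vein endothelial cells (HUVEC), E-selectin induction · Input – 3,000 HUVEC seeded per well · Buffer or medium – EGM-2, gelatin · Compound dosing – single-point compound dose · Detection – immunofluorescence imaging · Measure – percent E-selectin-positive cells · Controls – TNF-alpha high, DMSO low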
An asterisk follows results filed as active; u = inconclusive; x = not tested or not shown; ! = not active in a repeat.

SMILES	ERAP1 inh	DENV2 CPE rescue	SIRT5 block	PglD DTNB	E-selectin induc
Cc1ccc(S(=O)(=O)N2CCOCC2)cc1C(=O)N1CCN(c2ncccn2)CC1	-4	x	-5	-4	0
C[C@@H]1COC(=O)[C@H](CC(=O)OC(C)(C)C)C/C=C\C[C@H](CC(=O)NCCO)C(=O)N1	-2	3	x	2	0
Cc1ccc(-c2cc(C(=O)OCC(=O)N(C)C3CCS(=O)(=O)C3)c3ccccc3n2)o1 (stereo not drawn)	12	9	-28	x	-2
C=C(C)C(=O)N1CC2(CC(c3cccc(NC(=O)c4ccccc4)c3)=NO2)C[C@@H]1C(N)=O (stereo partly drawn)	15	x	2	1	0
O=C(NC1CCCCC1)C(c1cccnc1)N(C(=O)c1csnn1)c1ccc(F)cc1 (stereo not drawn)	1	-6	-4	-4	1
Cc1cccc(S(=O)(=O)N(C)C[C@H]2OCc3cnnn3CCCC(=O)N([C@H](C)CO)C[C@@H]2C)c1	1	u	21*!	-2	-2
COc1ccccc1-c1ccc2c(c1)O[C@@H](CN(C)S(=O)(=O)c1ccccc1)[C@H](C)CN([C@@H](C)CO)S2(=O)=O	-2	-3	20*	-4	0
O=C(NCC1CC1)c1onc(CSc2ccc(F)c(F)c2)c1C(=O)NCC1CC1	-7	64*	6	1	0
C[C@@H]1CN([C@H](C)CO)C(=O)c2cc(C#Cc3cccc(F)c3)cnc2O[C@H]1CN(C)C(=O)C1CCC1	1	-6	8	1	67*
CO[C@H]1CN(C)C(=O)c2cc(NC(=O)c3ccc(-c4ccccc4)cc3)ccc2OC[C@H](C)NC[C@@H]1C	0	23*	7	0	0
COc1cccc(-c2ccc(C3[C@H]4CNC[C@@H]3N4C(=O)Nc3ccc4c(c3)OCO4)cc2)c1 (stereo partly drawn)	-1	19	4	x	0
Cc1noc(C)c1NC(=O)N(C)C[C@H]1Oc2ccc(NC(=O)c3ccncc3)cc2C(=O)N([C@H](C)CO)C[C@H]1C	0	11	-1	2	348*
Cc1noc(C)c1NC(=O)Nc1ccc2c(c1)CC(=O)N([C@@H](C)CO)C[C@@H](C)[C@@H](CN(C)S(=O)(=O)c1cccs1)O2	8	36*	5	-4	-9
O=C1CN(Cc2ccccc2)C[C@@H]2[C@H](c3ccc(-c4ccccc4)cc3)[C@H](CO)N12	x	1	22*	x	0
O=C(CSc1nnc(CNC(=O)c2c(F)cccc2F)o1)c1ccccc1	-6	-3	-3	-2	0
COc1ccc(S(=O)(=O)Nc2ccc3c(c2)C(=O)N([C@H](C)CO)C[C@@H](C)[C@H](CN(C)S(=O)(=O)c2ccc(F)cc2)OCCCC[C@H](C)O3)cc1	-1	-5	10	5	0
CO[C@H]1CN(C)C(=O)c2ccc(NC(=O)Nc3ccccc3)cc2OC[C@@H](C)N(C(=O)Nc2c(C)noc2C)C[C@H]1C	2	3	-3	2	0
NS(=O)(=O)c1ccc(NC(=O)Nc2ccc(S(N)(=O)=O)cc2)cc1	x	-4	15*	2	x
CCc1[nH]nc(C(=O)N2CCCC(C(=O)c3cccc(OC(C)C)c3)C2)c1C (stereo not drawn)	-3	0	-3	2	x
C=CCn1c(SCC(=O)NC2CCCC2)nc2sc(C)cc2c1=O	-4	-5	-2	-2	x
Cc1ccc(NCCN(C)C)c2c(=O)c3cc(O)ccc3sc12	64*	-1	5	x	0
COCCN=C1N[C@@H](c2ccc(Br)cc2)C(C(=O)OC)=C(C)N1Cc1ccccc1	91*	x	-1	-2	0
Cc1ccc(S(=O)(=O)Nc2ccc3c(c2)CC(=O)N([C@@H](C)CO)C[C@@H](C)[C@@H](CN(C)C(=O)Nc2ccccc2)O3)cc1	-2	39*	1	-4	x
COc1ccc(OC)c(NC(=O)c2csc(Cl)c2OC)c1	0	-7	-4	x	38*
CC[C@]12c3[nH]c4ccccc4c3CCN1C(=O)C(CC(=O)NCCC1=CCCCC1)C[C@@H]2C(=O)N1CCN(C(=O)C2CC2)CC1 (stereo partly drawn)	2	54*	3	5	0
SMILES	ERAP1 inh	DENV2 CPE rescue	SIRT5 block	PglD DTNB	E-selectin induc
C[C@H]1CN([C@@H](C)CO)C(=O)c2cccc(NC(=O)Nc3ccc(F)cc3)c2O[C@@H]1CN(C)Cc1ccc(Oc2ccccc2)cc1	2	-1	0	-2	3
CCOc1ccc(NC(=O)CSc2ccc3nnc(-c4ccccn4)n3n2)cc1	5	-10	18*	4	0
CC(C)(C)OC(=O)N1CCC(NC(=O)c2nc[nH]c2C(=O)NCc2ccccc2)CC1	x	34*	x	7	2
N#Cc1nc(-c2cccc3ccccc23)oc1NCCN1CCCCC1	x	x	x	-3	x
Cc1ccc(S(=O)(=O)N2CCC(C(=O)NCc3cccnc3)CC2)cc1	-3	-1	-1	0	x
O=C(NN1C(=O)CSC1=S)C(=O)NN1C(=O)CSC1=S	-1	5	50*	0	2
